The source of these data is ChEMBL document CHEMBL4033621, “Design, synthesis and biological evaluation of new pyrazolyl-ureas and imidazopyrazolecarboxamides able to interfere with MAPK and PI3K upstream signaling involved in the angiogenesis” (Eur J Med Chem, 2017).

Calls of active or inactive are those of the source. No cut-off for these calls is given here.

For experiment [1], the species on record is Homo sapiens. Briefly: Effect on VEGF-stimulated PI3K signaling pathway in HUVEC assessed as AKT phosphorylation level at 20 uM pretreated for 10 mins followed by VEGF stimulation and subsequent compound addition measured after 20 mins by Western blot analysis relative to control. A digest of the protocol:
(§1)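 HUVEC grown to confluence in M199 with 10% FCS, ECGS, heparin, hydrocortisone, then starved ≥4 h in medium alone. Pre-incubated 10 min at 37°C with compound 20 µM in DMSO, then VEGF 50 ng/mL plus compound for 20 min. Lysates (30 µg) immunoblotted for phospho-ERK1/2, phospho-p38MAPK or phospho-Akt, with tubulin as loading control. ECL detection, densitometry. Results given relative to VEGF+DMSO on the same blot (100%), ≥2 independent experiments.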

For experiment [2], the species on record is Homo sapiens. Kind of experiment: Effect on VEGF-stimulated MAPK signaling pathway in HUVEC assessed as p38 MAPK phosphorylation level at 20 uM pretreated for 10 mins followed by VEGF stimulation and subsequent compound addition measured after 20 mins by Western blot analysis relative to control. Summed up: as §1
Experiment [3] relates to HUVEC. Kind of experiment: Antimigratory activity against VEGF-stimulated HUVEC at 20 uM measured up to 15 hrs in presence of CMFDA probe by microscopy-based wound healing assay. The conditions noted are these: Homo sapiens. Format: functional, cell-based. A digest of the protocol:
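Confluent HUVEC (48 h growth) labelled with CMFDA (1:5000 of 10 mM stock), scratched with sterile tip, washed with PBS, then given VEGF 50 ng/mL plus compound 20 µM (DMSO control). Wounds imaged at 0 and 15 h by microscopy. Colonized area = area 0 h − area 15 h, expressed as percent of control set at 100%.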

Experiment [4] is filed under the species Homo sapiens. Kind of experiment: Effect on VEGF-stimulated MAPK signaling pathway in HUVEC assessed as ERK1/2 phosphorylation level at 20 uM pretreated for 10 mins followed by VEGF stimulation and subsequent compound addition measured after 20 mins by Western blot analysis relative to control. A digest of the protocol:
as §1

As to `CC(C)(C)c1cc(NC(=O)Nc2ccccc2F)n(CC(O)c2ccccc2)n1` (stereo not given), the outcome in experiment [1] and in experiment [3] was inactive. The Activity in experiment [2] is -74%. For the same molecule, the outcome in experiment [4] was Active.
For the molecule `CCOC(=O)c1cnn(CC(=O)c2ccccc2)c1NC(=O)Nc1ccccc1F`, the outcome in experiment [1], in experiment [3] and in experiment [4] was inactive. Besides, the outcome in experiment [2] was Active.
Turning to `CCOC(=O)c1cnn(CC(=O)c2ccccc2)c1NC(=O)Nc1cccc(F)c1`, in experiment [1], the Activity was 63%. The result in experiment [2] and in experiment [4] was Active. Moreover, the outcome in experiment [3] was inactive.
Consider `CCOC(=O)c1cc2n(n1)CC(c1ccccc1)N2C(=O)Nc1ccc(F)cc1` (stereo not given), for which the result in experiment [1] and in experiment [2] was Active. Further, in experiment [3], the outcome was inactive.
Regarding `CCOC(=O)c1cnn(CC(=O)c2ccccc2)c1NC(=O)Nc1cccc(C(F)(F)F)c1`, the outcome in experiment [1], in experiment [2] and in experiment [4] was Active. In addition, the outcome in experiment [3] was inactive.
Turning to `CCOC(=O)c1cc(NC(=O)Nc2cccc(F)c2)n(CC(O)c2ccccc2)n1` (stereo not given), the Activity in experiment [1] amounted to 51%. The outcome in experiment [2] and in experiment [4] was Active. In addition, the result in experiment [3] was inactive.
On to `CCOC(=O)c1cc(NC(=O)Nc2ccccc2F)n(CC(O)c2ccccc2)n1` (stereo not given), for which the result in experiment [1] and in experiment [3] was inactive. In addition, the Activity in experiment [2] is 97%; in experiment [4], -89%.
With `CCOC(=O)c1cnn(CC(=O)c2ccccc2)c1NC(=O)Nc1ccc(F)cc1`, in experiment [1], the Activity turned out to be 96%. Further, the result in experiment [2] and in experiment [4] was Active. Moreover, in experiment [3], the result was inactive.
Regarding `CC(C)(C)c1cc(NC(=O)Nc2cccc(F)c2)n(CC(O)c2ccccc2)n1` (stereo not given), the outcome in experiment [1] and in experiment [4] was Active. Besides, in experiment [2], the Activity was 199%. The result in experiment [3] was inactive.
For the molecule `CCOC(=O)c1cc(NC(=O)Nc2cccc(C(F)(F)F)c2)n(CC(O)c2ccccc2)n1` (stereo not given), the result in experiment [1] and in experiment [3] was inactive. The Activity in experiment [2] is -61%. For the same molecule, in experiment [4], the outcome was Active.
For `CCOC(=O)c1cnn(CC(C)O)c1NC(=O)Nc1cccc(C(F)(F)F)c1` (stereo not given), the result in experiment [1], in experiment [2] and in experiment [4] was Active. In addition, in experiment [3], the result was inactive.
As for `CCCC(O)Cn1ncc(C(=O)OCC)c1NC(=O)Nc1cccc(C(F)(F)F)c1` (stereo not given), the figures for the Activity in experiment [1], in experiment [2] and in experiment [4] were -29%, 180% and -59%, respectively. In addition, the result in experiment [3] was Active.
For `CC(C)(C)c1cc(NC(=O)Nc2ccc(F)cc2)n(CC(O)c2ccccc2)n1` (stereo not given), in that order: -83%, -70%, -67% and “inactive”.
For `CCOC(=O)c1cc(NC(=O)Nc2ccc(F)cc2)n(CC(O)c2ccccc2)n1` (stereo not given), in that order: “inactive”, -81%, “Active” and “inactive”.
Take `CCOC(=O)c1cnn(CC(O)CC)c1NC(=O)Nc1cccc(C(F)(F)F)c1` (stereo not given): the outcome in experiment [1] and in experiment [2] was Active. For the same molecule, the result in experiment [3] and in experiment [4] was inactive.
Turning to `CCOC(=O)c1cnn2c1N(C(=O)Nc1cccc(C(F)(F)F)c1)C(c1ccccc1)C2` (stereo not given), the outcome in experiment [1] was Active. Besides, the figures for the Activity in experiment [2] and in experiment [4] were 200 to 300% and -26%, respectively. Further, the outcome in experiment [3] was inactive.
For the molecule `NC(=O)c1cnn2c1N(C(=O)Nc1cccc(C(F)(F)F)c1)C(c1ccccc1)C2` (stereo not given), the outcome in experiment [1] was Active. In addition, the Activity in experiment [2] fell in the range of 200 to 300%. For the same molecule, the result in experiment [3] and in experiment [4] was inactive.
In the case of `O=C(c1cnn2c1N(C(=O)Nc1cccc(C(F)(F)F)c1)C(c1ccccc1)C2)N1CCCCC1` (stereo not given), in experiment [1], the outcome was Active. For the same molecule, the figures for the Activity in experiment [2] and in experiment [4] were 200 to 300% and 83%, respectively. Moreover, the result in experiment [3] was inactive.
For `CC(C)(C)c1cc2n(n1)CC(c1ccccc1)N2C(=O)Nc1ccccc1F` (stereo not given), the result in experiment [1] and in experiment [3] was inactive. In addition, the outcome in experiment [2] was Active.
With `CCOC(=O)c1cc2n(n1)CC(c1ccccc1)N2C(=O)Nc1cccc(C(F)(F)F)c1` (stereo not given), the result in experiment [1] and in experiment [2] was Active. Besides, the result in experiment [3] was inactive. For the same molecule, the Activity in experiment [4] is -75%.
In the case of `CCOC(=O)c1cnn(CC(O)c2ccccc2)c1NC(=O)Nc1cccc(C(F)(F)F)c1` (stereo not given), the Activity in experiment [1] was -37%; in experiment [2], 150%; in experiment [4] it was -70%. Also, the outcome in experiment [3] was inactive.
On to `CCOC(=O)c1cc2n(n1)CC(c1ccccc1)N2C(=O)Nc1cccc(F)c1` (stereo not given), for which the result in experiment [1] and in experiment [2] was Active. In addition, the outcome in experiment [3] was inactive.
Consider `CC(C)(C)c1cc(NC(=O)Nc2cccc(C(F)(F)F)c2)n(CC(O)c2ccccc2)n1` (stereo not given), for which the result in experiment [2] and in experiment [4] was Active. Moreover, the result in experiment [3] was inactive.
Regarding `CC(C)(C)c1cc2n(n1)CC(c1ccccc1)N2C(=O)Nc1cccc(F)c1` (stereo not given), the result in experiment [1] and in experiment [2] was Active. Further, the outcome in experiment [3] was inactive.
On to `CC(C)(C)c1cc2n(n1)CC(c1ccccc1)N2C(=O)Nc1ccc(F)cc1` (stereo not given), for which the outcome in experiment [1] and in experiment [2] was Active. Besides, in experiment [3], the outcome was inactive.
In the case of `CCOC(=O)c1cc2n(n1)CC(c1ccccc1)N2C(=O)Nc1ccccc1F` (stereo not given), the outcome in experiment [1] and in experiment [3] was inactive. Moreover, the result in experiment [2] was Active.
For the molecule `CC(C)(C)c1cc2n(n1)CC(c1ccccc1)N2C(=O)Nc1cccc(C(F)(F)F)c1` (stereo not given), the result in experiment [1] was Active. In addition, in experiment [2], the Activity worked out at 140%. In addition, in experiment [3], the result was inactive.
